The source of these data is ChEMBL document CHEMBL1156121, “Synthesis and antioxidant properties of some novel 5H-dibenz[b,f]azepine derivatives in different in vitro model systems” (Eur J Med Chem, 2010).

Experiment [1] relates to Radical scavenging activity. In words: Antioxidant activity assessed as DPPH radical scavenging activity. It counts as functional. An outline of the steps: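 Ethanolic compound solutions (10, 25, 50, 100, 200, 500) were mixed with 0.1 mM DPPH in ethanol (4 mL to 1 mL sample) and kept in the dark at room temperature for 20 min. A517 was compared with a compound-free blank, giving % inhibition = (A0−A1)/A0×100. IC50 was read from the plot of % scavenging against concentration.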
For orientation: The DPPH test is a chemical assay of radical scavenging.

A short description of experiment [2]: Antioxidant activity assessed as reduction of […]/ferricyanide complex. It counts as functional. An outline of the steps: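 Oyaizu method. Compounds (50 and 100) were incubated in 0.2 M phosphate buffer pH 6.6 with 1% potassium ferricyanide at 50 °C for 20 min. After adding 10% TCA and centrifuging, the supernatant was diluted with water and mixed with 0.1% FeCl3, then A700 was read. Values are means of three independent samples.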

The subject of experiment [3] is Blood. As to the kind of experiment: Antioxidant activity against copper-induced low density lipoprotein oxidation in human blood assessed as malonoldehyde formation by thiobarbituric acid method. It counts as functional, tissue-based. An outline of the steps: (§1)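 Human LDL isolated from fasting volunteers' plasma by ultracentrifugation, then dialysed against PBS pH 7.4 (0.1 mg LDL protein/mL). Compounds at 10 and 25 were incubated with LDL and 40 µL of 2 mM CuSO4 in 50 mM phosphate buffer pH 7.4 at 37 °C. Controls were run without compound and without copper. Aliquots taken at 2, 4 and 6 h were heated with TBA/TCA at 95 °C for 45 min. TBARS (MDA) was read at 532 nm.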

Experiment [4] can be described thus: Antioxidant activity against lipid peroxidation at 50 uM by beta-carotene linoleate method. It counts as functional. The procedure, abridged:
(§2)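 β-Carotene/linoleic acid/Tween-40 emulsion, with chloroform removed, was mixed with compound in ethanol; BHA and ascorbic acid were run at the same concentrations as references. Absorbance was read at 470 nm at t=0 and then every 30 min to 180 min. Results are given as % antioxidant activity, mean ± SD, n = 3.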

Experiment [5] can be described thus: Antioxidant activity against lipid peroxidation at 25 uM by beta-carotene linoleate method. It counts as functional. An outline of the steps:
as §2

Experiment [6] relates to Blood. In words: Antioxidant activity against copper-induced low density lipoprotein oxidation in human blood assessed as malonoldehyde formation at 10 uM after 2 hrs by thiobarbituric acid method. It counts as functional. The procedure, abridged: as §1
For experiment [7], the system named is Blood. In words: Antioxidant activity against copper-induced low density lipoprotein oxidation in human blood assessed as malonoldehyde formation at 25 uM after 2 hrs by thiobarbituric acid method. It counts as functional. An outline of the steps: as §1
Experiment [8] deals with Blood. As to the kind of experiment: Antioxidant activity against copper-induced low density lipoprotein oxidation in human blood assessed as malonoldehyde formation at 10 uM after 6 hrs by thiobarbituric acid method. It counts as functional. An outline of the steps:
as §1

The subject of experiment [9] is Blood. In words: Antioxidant activity against copper-induced low density lipoprotein oxidation in human blood assessed as malonoldehyde formation at 25 uM after 6 hrs by thiobarbituric acid method. It counts as functional. An outline of the steps: as §1

Activity calls are given as the source filed them. The rule behind the calls is not given here.

As a reminder, the IC50 is the concentration needed to halve the response being measured. Take `O=C(CCNc1cccc(O)c1)N1c2ccccc2C=Cc2ccccc21`: in experiment [1], the IC50 worked out at 17.4 µM. In experiment [2], the Activity entry was “Dose-dependent effect”. Besides, the outcome in experiment [3] was Active.
Take `O=C1O[C@H]([C@@H](O)CO)C(O)=C1O` [ASCORBIC ACID]: the IC50 in [1] worked out at 13.2 µM.
On to `COc1ccc(O)c(C(C)(C)C)c1.COc1ccc(O)cc1C(C)(C)C` [BUTYLATED HYDROXYANISOLE], for which the half-maximal inhibitory concentration (IC50) in [1] was 14.1 µM.
For `O=C(CCNc1ccccc1O)N1c2ccccc2C=Cc2ccccc21`, the IC50 in [1] came to 16.1 µM. Moreover, the Activity entry in [2] was “Dose-dependent effect”. Also, the result in experiment [3] was Active.
Consider `COc1cc(NCCC(=O)N2c3ccccc3C=Cc3ccccc32)ccc1O`, for which, in experiment [1], the half-inhibitory concentration (IC50) turned out to be 13.9 µM. Further, the Activity in experiment [4] is 91.3%; in experiment [5], 91.5%; in experiment [2], “Dose-dependent effect”; in [6], 56.13%; in experiment [7] it was 70.41%; in experiment [8], 72.93%. For the same compound, the Activity in experiment [9] amounted to 89.61%.
For `O=C(CCCl)N1c2ccccc2C=Cc2ccccc21`, the result in [1], in experiment [2] and in experiment [3] was inactive. The Activity in [6] amounted to 5.34%; in [7] it was 7.43%; in experiment [8], 8.87%; in experiment [9] it was 12.43%.
With `O=C(CCNc1ccc(O)c([N+](=O)[O-])c1)N1c2ccccc2C=Cc2ccccc21`, the 50% inhibitory concentration (IC50) in experiment [1] was 14.8 µM. Moreover, the results for the Activity in experiment [4], in [5] and in experiment [2] were 90%, 88.4% and “Dose-dependent effect”, respectively. In addition, the outcome in [3] was Active.
For `O=C(CCNc1ccc(O)cc1)N1c2ccccc2C=Cc2ccccc21` the same measures were 15.3 µM, 88.7%, 87.1%, “Dose-dependent effect” and “Active”.
